Source: PubChem
This is a sample that favours compounds with a hit; in the whole collection about 2% have one here.
LGR2 inh: Drosophila LGR2 receptor signaling inhibition; HEK293 LGR2, CRE-luciferase, bursicon-stimulated, 4 h; inhibition, % at 9.99 µM; 380,000 compounds, 0.35% hits; AID 720647;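 active = drop in luminescence signal, shown as inhibition above about 50% in the replicate tests, limit read from the data, passing the limit was not always enough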;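 note: agonist challenge used bursicon conditioned medium at about half maximal strength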
TWEAK Fn14 block: TWEAK-Fn14 signaling inhibition. inhibition, % at 10 µM. 360,000 compounds, 2% hits. TWEAK-stimulated Fn14 reporter cells, luciferase luminescence, 8 h. AID 1159606; in the data active = inhibition above about 50%
XiGFP reactiv: X-chromosome reactivation activator; XiGFP mouse fibroblasts, % GFP-positive cells imaging, 3 d; cells co-treated with 5-aza-dC sensitizer; scaled so ellipticine positive control = 100%; activation, % at 7.58 µM; 360,000 compounds, 0.055% hits; AID 743238;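 active = mean normalized replicate activation at least 10% and every replicate at or above 10%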;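 note: 0% = median of on-plate neutral control wells and 100% = ellipticine 6 µM median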
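assay system = SV40-immortalized XiGFP fibroblast cells, line 68-5-11 | buffer or medium = DMEM plus 5-aza-dC sensitizer | doses = single-point pinned compound dosing | times = 3-day compound exposure, then 15 min fixation at room temperature | benchmarks = positive control ellipticine, 6 µM final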
CaV13 FRET inh: Primary screen for inhibitors of IQ motif and Ca2+-dependent inactivation inhibitor domain binding in CACNA1D, Förster resonance energy transfer in living cells, …; HEK cells, CFP/YFP FRET ICDI-IQ, plate reader, 10 min; percent FRET-ratio fall versus neutral wells; 340,000 compounds, 0.098% hits; inhibition, % at 12.3 µM;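 active = mean replicate inhibition of at least 30% and at least 1% of replicates passing that level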;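 note: 0% = median of the neutral control wells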
TROY signal inh: blocks TROY-dependent signaling in reporter cells; Q293 LMP1-TROYcd NF-kB luciferase reporter, 4 h; inhibition, % at 10 µM; 360,000 compounds, 0.98% hits; AID 1347056;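 active = compounds whose plate-normalised and pattern-corrected inhibition of the luciferase reporter signal at the single screening dose is 50% or more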
Numbers without * were called inactive; ? = inconclusive; · = no result shown.

SMILES	LGR2 inh	TWEAK Fn14 block	XiGFP reactiv	CaV13 FRET inh	TROY signal inh
N#C/C(=N\Nc1ccc(Cl)cc1)C(N)=S	49.5	59.7*	0.1	-2.1	64.1*
C[C@H](CO)N1C[C@H](C)[C@@H](CN(C)C(=O)C2CCCCC2)Oc2cc(C3=CCCCC3)ccc2S1(=O)=O	13.9	·	-0.4	·	·
CCOc1ccc(NC(=O)CN(C)C(=O)c2cc(C)on2)cc1OCC	-3.3	6.9	0.0	-4.3	13.8
CCCNC(=O)N1[C@H](CO)[C@H]2c3ccccc3N(C(=O)NC(C)C)C[C@H]21	-1.8	·	0.1	·	·
COc1ccc(S(=O)(=O)Nc2cccc3c2O[C@@H](CN(C)S(=O)(=O)c2ccc(Cl)cc2)[C@H](C)CN([C@H](C)CO)C3=O)cc1	28.1	·	-1.0	·	·
O=C(c1nnsc1S(=O)(=O)c1ccc(Cl)cc1)N1CCOCC1	102.1*	90.6*	0.0	0.5	67.6*
CO[C@@H]1CN(C)C(=O)c2ccc(NC(C)=O)cc2OC[C@@H](C)N(C(=O)C2CCCCC2)C[C@H]1C	15.6	·	0.3	·	·
CCCC#Cc1ccc2c(c1)O[C@H](CN(C)C(=O)c1ccccc1)[C@H](C)CN([C@@H](C)CO)S2(=O)=O	17.9	·	-0.2	·	·
COc1cccc(-c2cc3onc(-c4ccccc4)c3c(=O)n2C)c1	25.5	70.4*	0.0	-3.6	61.2*
O=C(CSc1nc2ccccc2s1)N/N=C/c1ccccc1C(=O)O	11.3	89.3*	-0.1	-1.4	82.3*
COc1ccc(N=Nc2cc(OC)c(N)cc2OC)cc1	-40.8	-29.6	0.0	-2.5	-10.0
CC(C)(C)c1ccc(C(=O)N/C(N)=N/c2nc3ccccc3o2)cc1	·	23.8	·	·	9.5
CC(=O)Nc1ccc(NC(=O)c2ccc3sc([C@H]4C[C@H](O)[C@@H](CO)O4)nc3c2)cc1	-8.2	11.8	0.1	-4.6	6.4
CCCCn1nnc(NC(=O)Cc2ccc(Cl)cc2)n1	·	74.1*	·	·	·
COCC#Cc1cnc2c(c1)C(=O)N([C@@H](C)CO)C[C@H](C)[C@H](CN(C)C(=O)c1ccc(F)cc1)O2	7.1	·	-0.4	·	·
CCOc1ccc(C(c2c(NC(=O)c3ccco3)sc(C)c2C)N2CCOCC2)cc1 (configuration not stated)	21.7	66.5*	0.0	-1.6	11.5
O=C(NC1CCN(S(=O)(=O)c2ccc(F)cc2)CC1)c1ccco1	17.9	-1.5	0.0	-4.1	3.4
COc1cc2c(c(OC)c1OC)-c1ccc(SC)c(=O)cc1C(NC=O)CC2 (configuration not stated)	20.1	57.2*	1.3	-5.3	29.2
COc1ccc2c3c([nH]c2c1)[C@@H](CO)N(C(=O)Nc1ccc(F)cc1)CC31CN(C(=O)Cc2ccncc2)C1	-2.8	·	0.5	·	·
CCc1ccc(NC(=O)c2noc3c2CCC3)cc1	·	72.7*	·	-5.6	28.3
O=C(COc1ccc2ccc(=O)oc2c1)Nc1cccc(S(=O)(=O)N2CCCCC2)c1	33.3	52.8*	0.0	-5.7	40.6
Cc1cc(S(=O)(=O)c2ccc([N+](=O)[O-])cn2)ccc1Br	?	59.8*	0.4	-2.2	72.1*
C[C@H]1CN([C@@H](C)CO)C(=O)c2cccc(NC(=O)NC3CCCCC3)c2O[C@H]1CN(C)S(=O)(=O)c1ccc(F)cc1	10.7	·	-1.4	·	·
O=C(Nc1nc2c(F)cc(F)cc2s1)c1ccccn1	60.1*	41.8	0.2	7.1	35.7
COc1ccccc1-c1csc(NC(=O)c2ccc(N3C(=O)CCC3=O)cc2)n1	7.6	50.8*	0.0	-5.8	36.0
SMILES	LGR2 inh	TWEAK Fn14 block	XiGFP reactiv	CaV13 FRET inh	TROY signal inh
O=C(Nc1ccc2c(c1)OCO2)c1cnn2c(C(F)(F)F)cc(-c3ccco3)nc12	·	9.9	·	-2.5	-8.9
CNC[C@H]1Oc2cc(C#CC3(O)CCCC3)ccc2S(=O)(=O)N([C@@H](C)CO)C[C@@H]1C	-8.4	·	0.0	·	·
C[C@@H]1CN([C@@H](C)CO)C(=O)c2cc(C#Cc3ccncc3)cnc2O[C@@H]1CN(C)S(=O)(=O)c1ccccc1F	12.7	·	-0.1	·	·
CCCOC(=O)c1ccc(Oc2cn[nH]c2-c2ccc(O)cc2O)cc1	7.2	-1.6	·	-13.1	50.1*
O=C(c1cc(-c2ccc(Cl)cc2)on1)N1CCOCC1	-13.8	51.4*	·	-7.1	8.0
Cc1ccc(C2=Nc3ccccc3N=C(c3ccco3)C2)c(O)c1	-0.2	33.6	·	-5.2	50.4*
C=C(CCC(=O)c1ccccc1)C(=O)c1ccccc1	·	57.2*	0.9	-5.1	-33.6
Cc1ccc(Cl)cc1S(=O)(=O)N1CCC(C(=O)NC2CCN(Cc3ccccc3)CC2)CC1	9.1	52.1*	-0.1	-4.1	27.6
O=C(Cn1cnnn1)OCC(=O)c1ccc(Cl)s1	·	-6.4	·	-3.7	70.6*
CO[C@@H]1CN(C)C(=O)c2ccc(NC(C)=O)cc2OC[C@@H](C)N(C(=O)c2ccc(F)cc2)C[C@@H]1C	2.5	·	0.0	·	·
CC(C)(C)C(=O)Nc1ccc(NC(=O)c2ccco2)nc1	98.4*	104.0*	0.0	-4.7	85.3*
Cc1nnnn1/C(=C\c1ccccc1)C(=O)OCC(=O)Nc1cccc(S(=O)(=O)N(C)C)c1	29.0	72.2*	1.4	-5.7	26.3
O=C(NCc1ccccc1)C1=C[C@H](C2CCCCC2)C[C@H](OCCCCO)O1	-1.0	-8.7	6.1	-3.9	-28.8
COc1ccc(Nc2ncnc3sc(-c4ccccc4)cc23)cc1OC	0.3	51.3*	-0.1	-3.5	0.7
O=C(N[C@H]1CC[C@H](CCNS(=O)(=O)Cc2ccccc2)O[C@H]1CO)c1cnccn1	7.5	·	0.2	·	·
Cc1ccc(-c2csc(=Nc3cccnc3)n2CCCn2ccnc2)cc1C	·	84.4*	-0.1	-5.4	50.6*
O=C(NC1CCC1)[C@@H]1[C@@H](CO)[C@@H]2Cn3c(cccc3=O)[C@@H]2N1CCc1ccccc1	1.8	·	-0.1	·	·
FC(F)Sc1ccc(NC(=S)NCc2ccccc2)cc1	-17.0	19.3	0.3	-9.5	37.5
C[C@@H]1CN([C@@H](C)CO)C(=O)c2cc(-c3ccccc3)cnc2O[C@@H]1CN(C)C(=O)Cc1ccccc1	3.7	·	-0.7	·	·
CC1CCC/C=C/C(=O)c2c(O)cc(O)cc2CC(=O)O1 (configuration not stated)	69.3*	94.1*	·	·	42.8
CN1CCN(C(=O)C[C@@H]2C=C[C@@H](NC(=O)Nc3ccccc3F)[C@@H](CO)O2)CC1	4.3	·	0.5	·	·
C[C@H](CO)N1C[C@H](C)[C@H](CN(C)C(=O)Nc2ccc(C(F)(F)F)cc2)Oc2ccc(NC(=O)Nc3ccc(F)cc3)cc2C1=O	37.6	·	-1.2	·	·
CCn1cc(C(=O)NC(C)C23CC4CC(CC(C4)C2)C3)cn1 (configuration not stated)	-2.9	-8.2	0.0	-5.0	3.5
Cc1n[nH]c(C)c1CCNC(=O)C1CCC(=O)N(CCc2cccc(F)c2)C1 (configuration not stated)	-4.1	58.0*	0.1	-2.6	-15.8
CCCn1c(NC(=O)c2ccc(Cl)c(S(=O)(=O)N3CCCC3)c2)nc2ccccc21	·	60.3*	·	-6.0	34.4
